Source: ChEMBL document CHEMBL1155242, “Radiolabeled 5-iodo-3'-O-(17beta-succinyl-5alpha-androstan-3-one)-2'-deoxyuridine and its 5'-monophosphate for imaging and therapy of androgen receptor-positive cancers: synthesis and biological evaluation” (J Med Chem, 2009)

Key:
[1] = Stability in mouse serum assessed as intact compound remaining at 10 to 20 uCi/mL after 10 mins by size-exclusion HPLC analysis; format: ADME, cell-free; conditions: read-out: Stability
In short: (§1)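 The compound was incubated in mouse serum, which lacks circulating SHBG. Aliquots were analysed on size-exclusion HPLC (TSK3000; phosphate/Na2SO4 buffer, pH 6.8, then an acetonitrile gradient). Extracts were analysed by C18 reversed-phase HPLC to measure intact compound remaining over time.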

[2] = molecular target: T1, Sex hormone-binding globulin (Homo sapiens, UniProt P04278); assay: Binding affinity to human sex hormone binding globulin assessed as intact compound remaining at 10 to 20 uCi/mL after 60 mins by instant thin layer chromatography; format: ADME; conditions: read-out: Stability
T1 sequence (P04278 whole entry): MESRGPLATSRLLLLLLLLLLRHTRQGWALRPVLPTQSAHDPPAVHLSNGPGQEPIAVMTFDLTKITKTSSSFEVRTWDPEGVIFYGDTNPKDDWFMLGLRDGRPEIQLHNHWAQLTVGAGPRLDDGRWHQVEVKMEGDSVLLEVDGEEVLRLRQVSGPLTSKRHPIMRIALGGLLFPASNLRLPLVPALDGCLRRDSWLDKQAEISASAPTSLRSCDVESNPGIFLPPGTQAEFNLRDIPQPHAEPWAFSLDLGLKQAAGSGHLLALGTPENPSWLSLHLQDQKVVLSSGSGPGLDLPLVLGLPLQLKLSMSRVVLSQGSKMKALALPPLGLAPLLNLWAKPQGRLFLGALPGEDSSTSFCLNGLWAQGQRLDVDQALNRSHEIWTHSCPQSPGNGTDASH

Serum = assay: Stability in human serum assessed as half life at 10 to 20 uCi/mL by size-exclusion HPLC analysis; format: ADME, cell-free
In short: (§2)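 The compound was incubated with rabbit or human serum at ambient temperature, and aliquots were taken at 1, 5 and 24 h. Aliquots were run on size-exclusion HPLC (TSK3000; 0.1 M potassium phosphate/0.1 M Na2SO4, pH 6.8, then an acetonitrile gradient). Extracts were run on C18 reversed-phase HPLC (water/acetonitrile with 0.07% TFA). Half-lives came from a monoexponential fit.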

[3] = Stability in rabbit serum assessed as half life at 10 to 20 uCi/mL by reversed phase HPLC analysis; format: ADME, cell-free, Oryctolagus cuniculus; in short: as §2
LNCaP [4] = assay: Cellular uptake in single-cell suspension of nonproliferating human LNCAP cells expressing androgen receptor at 0.03 uCi/mL up to 2 hrs by gamma counting; format: ADME, cell-based; conditions: TDE = time-dependent effect
In short: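 Low-passage LNCaP held as single-cell suspension (non-proliferating) in RPMI-1640 with radioligand at 0.03 or 0.37 μCi/mL; whole-cell and nuclear radioactivity measured over time.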

LNCaP [5] = assay: Cellular uptake in proliferating human LNCAP cells expressing androgen receptor after 24 hrs by gamma counting; format: ADME, cell-based
In short: (§3)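 Proliferating LNCaP monolayers exposed 24 h to a range of radioligand concentrations; whole-cell uptake measured.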

OVCAR-3 [6] = assay: Cytotoxicity against human OVCAR-3 cells expressing androgen receptor assessed as cell survival at 0.01 to 5 uCi/mL after 24 hrs; format: functional
[7] = Stability in human OVCAR-3 cells expressing androgen receptor assessed as assessed as compound degradation at 0.01 to 5 uCi/mL up to 24 hrs by silica gel instant thin layer chromatography; format: ADME, cell-based; conditions: read-out: Activity
[8] = Biodistribution in uterus of athymic NCr mouse xenografted with human OVCAR-3 cells assessed per gram of tissue at 1.12 uCi, ip after 72 hrs by gamma counting; format: ADME, organism-based; conditions: in vivo
OVCAR-3 [9] = assay: Antitumor activity against human OVCAR-3 cells xenografted in athymic NCr mouse assessed as number of cancer cells in peritoneum at 180 uCi, ip administered 9 days after tumor implantation as six fractionated doses every 4 days measured after 2 weeks of last dose by gamma counting; format: functional
In short: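 OVCAR-3 ip xenografts in athymic mice; six fractionated ip doses every 4 days, total 180 μCi/mouse, with PBS or vehicle ip controls. Nonadherent tumor cells recovered by peritoneal lavage at necropsy, counted and pellet-weighed.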

OVCAR-3 [10] = assay: Cellular uptake in human OVCAR-3 cells xenografted in athymic NCr mouse assessed as [125I]UdR retention per cell at an average 39.5 uCi/dose, ip administered 9 days after tumor implantation as six fractionated doses every 4 days measured after 2 weeks of last dose by gamma counting; format: ADME, organism-based; conditions: in vivo, 336 h
In short: (§4)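 OVCAR-3-bearing and healthy athymic mice given fractionated ip doses on the six-dose every-4-days schedule; tissues, tumor and lavaged cells γ-counted at necropsy, %ID/g; DNA-bound 125I in cells measured as cpm/cell.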

[11] = Ratio of drug level in tumor to uterus in athymic NCr mouse xenografted with human OVCAR-3 cells at 180 uCi, ip administered 9 days after tumor implantation as six fractionated doses every 4 days measured after 1.5 hrs by gamma counting; format: ADME, organism-based; conditions: in vivo
[12] = Ratio of drug level in tumor to spleen in athymic NCr mouse xenografted with human OVCAR-3 cells at 180 uCi, ip administered 9 days after tumor implantation as six fractionated doses every 4 days measured after 1.5 hrs by gamma counting; format: ADME, organism-based; conditions: in vivo
[13] = Ratio of drug level in tumor to spleen in athymic NCr mouse xenografted with human OVCAR-3 cells at 180 uCi, ip administered 9 days after tumor implantation as six fractionated doses every 4 days measured after 24 hrs by gamma counting; format: ADME, organism-based; conditions: in vivo
[14] = Ratio of drug level in tumor to uterus in athymic NCr mouse xenografted with human OVCAR-3 cells at 180 uCi, ip administered 9 days after tumor implantation as six fractionated doses every 4 days measured after 48 hrs by gamma counting; format: ADME, organism-based; conditions: in vivo
[15] = Ratio of drug level in tumor to blood in athymic NCr mouse xenografted with human OVCAR-3 cells at 180 uCi, ip administered 9 days after tumor implantation as six fractionated doses every 4 days measured after 72 hrs by gamma counting; format: ADME, organism-based; conditions: tumour
LNCaP [16] = assay: Cellular uptake in proliferating human LNCAP cells expressing androgen receptor assessed as [125I]UdR retention per cell at 1 to 4 uCi/mL after 24 hrs by gamma counting; format: ADME, cell-based; in short: as §3
Albumin = Albumin (Mus musculus, UniProt P07724); assay: Binding affinity to mouse serum albumin at 20 uCi after 60 mins by size-exclusion HPLC analysis; format: ADME; conditions: isolated protein, 1 h
Sequence of Albumin (P07724 whole entry): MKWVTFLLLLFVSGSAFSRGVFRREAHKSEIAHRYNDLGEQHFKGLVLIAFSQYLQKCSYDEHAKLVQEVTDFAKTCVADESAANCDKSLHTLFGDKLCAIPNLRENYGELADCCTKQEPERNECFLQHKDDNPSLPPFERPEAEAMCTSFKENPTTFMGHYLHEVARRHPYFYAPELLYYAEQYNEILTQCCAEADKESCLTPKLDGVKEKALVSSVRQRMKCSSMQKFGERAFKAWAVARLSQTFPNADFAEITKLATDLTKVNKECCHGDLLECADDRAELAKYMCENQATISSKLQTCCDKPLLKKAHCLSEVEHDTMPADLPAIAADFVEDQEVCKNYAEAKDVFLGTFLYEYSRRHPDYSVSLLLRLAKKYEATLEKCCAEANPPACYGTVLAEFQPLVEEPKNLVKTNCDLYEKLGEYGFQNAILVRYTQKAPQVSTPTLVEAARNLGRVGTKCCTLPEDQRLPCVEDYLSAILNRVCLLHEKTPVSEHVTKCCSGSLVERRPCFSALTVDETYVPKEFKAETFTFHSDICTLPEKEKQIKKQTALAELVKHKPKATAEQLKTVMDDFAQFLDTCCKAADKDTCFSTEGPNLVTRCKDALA

[17] = Stability in mouse serum assessed as intact compound remaining at 20 uCi after 40 mins by size-exclusion HPLC analysis; format: ADME, cell-free; conditions: read-out: Stability; in short: as §1
LNCaP [18] = assay: Cytotoxicity against human LNCAP cells expressing androgen receptor assessed as cell survival at 8 uCi/mL after 48 hrs; format: functional
In short: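 LNCaP human prostate cancer cells were grown for 48 h with the 125I-labelled compound in the medium, and cell survival was then determined. D37 was expressed as the extracellular concentration in μCi/mL.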

[19] = molecular target: T1, Sex hormone-binding globulin; assay: Binding affinity to human sex hormone binding globulin at 20 uCi after 60 mins by reversed phase HPLC analysis; format: ADME; conditions: 1 h
Blood = assay: Biodistribution in blood of athymic NCr mouse xenografted with human OVCAR-3 cells assessed per gram of tissue at an average 39.5 uCi/dose, ip administered 9 days after tumor implantation as six fractionated doses every 4 days measured after 2 weeks of last dose by gamma counting; format: ADME, organism-based; conditions: in vivo, 336 h; in short: as §4
OVCAR-3 [20] = assay: Antitumor activity against human OVCAR-3 cells xenografted in athymic NCr mouse assessed as solid tumor weight in peritoneum at 0.25 mCi, ip administered 31 days after tumor implantation as single bolus dose measured 55 days after implantation by gamma counting in presence of SHBG (Rvb= 1.9 +/- 0.8 g); format: functional

## C[C@]12CCC(=O)C[C@@H]1CC[C@@H]1[C@@H]2CC[C@]2(C)[C@@H](OC(=O)CCC(=O)O[C@H]3C[C@H](n4cc([125I])c(=O)[nH]c4=O)O[C@@H]3CO)CC[C@@H]12
[1]
  remaining at 10 min: < 1.5%
[2]
  remaining at 1 h: > 91%
Serum
  t1/2: 14.7 h
[3]
  t1/2: 5.7 h
LNCaP [4]
  Drug uptake: tde
LNCaP [5]
  Drug uptake: Dose-dependent effect
OVCAR-3 [6]
  Survival: 95%
[7]
  metabolised at 24 h: 1.1%
[8]
  Drug uptake: 1 %ID
OVCAR-3 [9]
  Activity: 380000000
OVCAR-3 [10]
  Drug uptake: 0.0124 cpm
[11]
  Ratio: 1.4
[12]
  Ratio: 1
[13]
  Ratio: 27.4
[14]
  Ratio: 16.6
[15]
  Ratio: 42.2
LNCaP [16]
  Bmax: 1.4 ×10⁻⁶ pmol

## C[C@]12CCC(=O)C[C@@H]1CC[C@@H]1[C@@H]2CC[C@]2(C)[C@@H](OC(=O)CCC(=O)O[C@H]3C[C@H](n4cc([125I])c(=O)[nH]c4=O)O[C@@H]3COP(=O)(O)O)CC[C@@H]12
Albumin
  Activity: Active
[17]
  remaining at 40 min, 20 uCi: 60%
LNCaP [18]
  Survival: 90%
[19]
  Activity: Active
Blood
  Drug uptake: 0.003 %ID
OVCAR-3 [20]
  Activity: 1.2 g
